From ChEMBL document CHEMBL1137494, “The antiviral drug ribavirin is a selective inhibitor of S-adenosyl-L-homocysteine hydrolase from Trypanosoma cruzi” (Bioorg Med Chem, 2007)

Assays:
Trypanosoma cruzi [1] = assay: Inactivation of Trypanosoma cruzi recombinant S-adenosyl-L-homocysteine hydrolase NADH form expressed in Escherichia coli JM109 assessed by measuring fluorescence
[2] = molecular target: Adenosylhomocysteinase (Homo sapiens) (UniProt P23526); assay: Inactivation of human recombinant S-adenosyl-L-homocysteine hydrolase NAD+ form expressed in Escherichia coli JM109 at 100 uM
Sequence of Adenosylhomocysteinase (Homo sapiens) (P23526 2-432 limits assumed): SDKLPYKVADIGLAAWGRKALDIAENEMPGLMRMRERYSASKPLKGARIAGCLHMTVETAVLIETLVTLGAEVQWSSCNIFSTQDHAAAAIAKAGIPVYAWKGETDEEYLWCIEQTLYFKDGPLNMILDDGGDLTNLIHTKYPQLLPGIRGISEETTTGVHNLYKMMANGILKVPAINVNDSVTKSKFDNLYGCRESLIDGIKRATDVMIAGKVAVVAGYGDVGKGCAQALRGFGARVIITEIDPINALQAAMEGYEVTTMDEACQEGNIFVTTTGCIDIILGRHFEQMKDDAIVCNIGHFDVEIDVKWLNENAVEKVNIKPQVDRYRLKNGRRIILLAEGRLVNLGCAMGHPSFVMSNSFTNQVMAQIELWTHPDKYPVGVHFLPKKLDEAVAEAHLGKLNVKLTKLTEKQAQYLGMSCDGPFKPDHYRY
Outline: (§1)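 Enzyme (1 μM), fully reconstituted with NAD+, incubated with 100 μM ribavirin and 50 μM NAD+ in phosphate pH 7.2 at 37 °C; remaining hydrolytic activity (AdoHcy → Ado + Hcy, ADA-coupled, DTNB read at 412 nm, 22 °C) sampled over time; first-order inactivation rate constant.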

Trypanosoma cruzi [3] = assay: Inactivation of Trypanosoma cruzi recombinant S-adenosyl-L-homocysteine hydrolase NAD+ form expressed in Escherichia coli JM109 at 100 uM; outline: as §1
[4] = molecular target: Adenosylhomocysteinase (Homo sapiens) (UniProt P23526); assay: Inactivation of human recombinant S-adenosyl-L-homocysteine hydrolase NAD+ form expressed in Escherichia coli JM109 assessed as increase in fluorescence at 200 uM
Outline: (§2)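 NAD+-reconstituted enzyme (10 μM) incubated with 200 μM ribavirin plus 100 μM NAD+ in 50 mM phosphate pH 7.2, 1 mM EDTA at 37 °C; rise in NADH fluorescence (ex 340/em 450 nm) followed over time and fit to first-order relationship.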

Trypanosoma cruzi [5] = assay: Inactivation of Trypanosoma cruzi recombinant S-adenosyl-L-homocysteine hydrolase NAD+ form expressed in Escherichia coli JM109 assessed as increase in fluorescence at 200 uM; outline: as §2
[6] = molecular target: Adenosylhomocysteinase (Homo sapiens) (UniProt P23526); assay: Binding to human recombinant S-adenosyl-L-homocysteine hydrolase NADH form expressed in Escherichia coli JM109
Outline: (§3)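 Apo-enzyme reconstituted with 1 mM NADH (pH 8.5, 12 h, 4 °C) and gel-filtration purified; 10 μM enzyme incubated with ribavirin 0-6 mM in 50 mM phosphate pH 7.2, 1 mM EDTA, 37 °C. Quenching of bound NADH fluorescence (ex 340/em 450 nm) fit to hyperbolic saturation model to give dissociation constant KR.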

Trypanosoma cruzi [7] = assay: Binding to Trypanosoma cruzi recombinant S-adenosyl-L-homocysteine hydrolase NADH form expressed in Escherichia coli JM109; outline: as §3
[8] = molecular target: Adenosylhomocysteinase (Homo sapiens) (UniProt P23526); assay: Ratio of kinact for human recombinant S-adenosyl-L-homocysteine hydrolase NAD+ form to KI for human recombinant S-adenosyl-L-homocysteine hydrolase NAD+
Trypanosoma cruzi [9] = assay: Ratio of kinact for Trypanosoma cruzi recombinant S-adenosyl-L-homocysteine hydrolase NAD form to KI for Trypanosoma cruzi recombinant S-adenosyl-L-homocysteine hydrolase NAD form

Row | SMILES | Fluorescence intensity (Trypanosoma cruzi [1]) [%] | Activity [2] | Activity (Trypanosoma cruzi [3]) | Fluorescence intensity [4] | Fluorescence intensity (Trypanosoma cruzi [5]) | Activity (Trypanosoma cruzi [1]) | KR [6] [µM] | KR (Trypanosoma cruzi [7]) [µM] | Ratio [8] [M⁻¹ s⁻¹] | Ratio (Trypanosoma cruzi [9]) [M⁻¹ s⁻¹]
1 | Nc1ncnc2c1ncn2[C@@H]1C=C[C@@H](O)[C@H]1O | 5.4 |  |  |  |  |  |  |  |  | 
2 | NC(=O)c1ncn([C@@H]2O[C@H](CO)[C@@H](O)[C@H]2O)n1 |  | Dose-dependent effect | Dose-dependent effect | 182000 | 227000 | 3.13 10^10/M | 407 | 586 | 0.56 | 3.92
